The source of these data is ChEMBL document CHEMBL3526062, “Role of human UDP-glucuronosyltransferases in the biotransformation of the triazoloacridinone and imidazoacridinone antitumor agents C-1305 and C-1311: highly selective substrates for UGT1A10” (Drug Metab Dispos, 2012).

Common to all, as to assay type: ADME
The test system of data set [1] is CN(C)CCCNc1ccc2nnn3c4ccc(O)cc4c(=O)c1c23. Kind of data set: (§1) Activity of human recombinant UGT1A10 D396A mutant expressed in baculovirus-infected Sf9 cells assessed as enzyme-mediated glucuronidation after 60 mins by Michaelis-Menten equation in presence of 3 mM UDP-GlcUA. In outline: (§2)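 Membrane fractions (5 μg) holding wild-type or point-mutant UGT1A10 incubated with increasing substrate concentrations and 3 mM UDP-GlcUA, 60 min, 37°C; products by HPLC. Kinetic constants from curve fits of three determinations; Km in μM, Vmax in nmol/mg protein/min.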

The subject of data set [2] is CCN(CC)CCNc1ccc2ncn3c4ccc(O)cc4c(=O)c1c23. The data set is described as §1. Summed up:
as §2

Data set [3] deals with CN(C)CCCNc1ccc2nnn3c4ccc(O)cc4c(=O)c1c23. Kind of data set: (§3) Activity of human recombinant UGT1A10 V92A mutant expressed in baculovirus-infected Sf9 cells assessed as enzyme-mediated glucuronidation after 60 mins by Michaelis-Menten equation in presence of 3 mM UDP-GlcUA. In outline: as §2
Data set [4] concerns CCN(CC)CCNc1ccc2ncn3c4ccc(O)cc4c(=O)c1c23. Described as §3. Summed up:
as §2

Substrate in data set [5]: CN(C)CCCNc1ccc2nnn3c4ccc(O)cc4c(=O)c1c23
Kind of data set: (§4) Activity of human recombinant UGT1A9 expressed in baculovirus-infected Sf9 cells assessed as enzyme-mediated glucuronidation after 60 mins by Michaelis-Menten equation in presence of 3 mM UDP-GlcUA. In outline:
(§5)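 Recombinant UGT membrane protein (5 μg; His-tagged UGT1A levels normalized by anti-His Western blot) or single-donor microsomes (20 μg) incubated with substrate 5–1000 μM and 3 mM UDP-GlcUA in […] pH 7.4, 5 mM MgCl2, 5 mM saccharolactone, 2% DMSO, 60 min, 37°C. Ethanol stop, centrifuged, HPLC-UV. Initial velocities fitted to Michaelis-Menten, Hill or substrate-inhibition models; three determinations.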

Substrate in data set [6]: CCN(CC)CCNc1ccc2ncn3c4ccc(O)cc4c(=O)c1c23
Described as §4. In outline: as §5

Substrate in data set [7]: CN(C)CCCNc1ccc2nnn3c4ccc(O)cc4c(=O)c1c23
Kind of data set: (§6) Activity of human recombinant UGT1A10 expressed in baculovirus-infected Sf9 cells assessed as enzyme-mediated glucuronidation after 60 mins by Michaelis-Menten equation in presence of 3 mM UDP-GlcUA. Summed up:
as §5

Substrate in data set [8]: CCN(CC)CCNc1ccc2ncn3c4ccc(O)cc4c(=O)c1c23
The data set is described as §6. Summed up: as §5

Substrate in data set [9]: CN(C)CCCNc1ccc2nnn3c4ccc(O)cc4c(=O)c1c23
Kind of data set: (§7) Activity of human recombinant UGT1A1 expressed in baculovirus-infected Sf9 cells assessed as enzyme-mediated glucuronidation after 60 mins by Michaelis-Menten equation in presence of 3 mM UDP-GlcUA. In outline:
as §5

Substrate in data set [10]: CCN(CC)CCNc1ccc2ncn3c4ccc(O)cc4c(=O)c1c23
The data set is described as §7. In outline: as §5

Substrate in data set [11]: CN(C)CCCNc1ccc2nnn3c4ccc(O)cc4c(=O)c1c23
Kind of data set: Activity of human recombinant UGT1A7 expressed in baculovirus-infected Sf9 cells assessed as enzyme-mediated glucuronidation after 60 mins by Michaelis-Menten equation in presence of 3 mM UDP-GlcUA.

As a reminder, the Km is the concentration of substrate that gives half-maximal velocity. The Vmax is the top rate of the reaction or transport when substrate is in excess. For “UDP-glucuronosyltransferase 1A10 (Homo sapiens; D396A)”, the Km in data set [1] was determined as 47.6 µM; in [2], 75.4 µM. The Vmax is 0.00199 µmol/min in data set [1] and 0.00078 µmol/min in [2].
Take “UDP-glucuronosyltransferase 1A10 (Homo sapiens; V92A)”: the Km in data set [3] was 64.7 µM; in [4], 40.7 µM. Besides, the Vmax in [3] worked out at 0.00073 µmol/min; in [4] it was 0.00025 µmol/min.

B1: UDP-glucuronosyltransferase 1A9 (Homo sapiens) (protein)
chain: MACTGWTSPLPLCVCLLLTCGFAEAGKLLVVPMDGSHWFTMRSVVEKLILRGHEVVVVMPEVSWQLGRSLNCTVKTYSTSYTLEDLDREFKAFAHAQWKAQVRSIYSLLMGSYNDIFDLFFSNCRSLFKDKKLVEYLKESSFDAVFLDPFDNCGLIVAKYFSLPSVVFARGILCHYLEEGAQCPAPLSYVPRILLGFSDAMTFKERVRNHIMHLEEHLLCHRFFKNALEIASEILQTPVTEYDLYSHTSIWLLRTDFVLDYPKPVMPNMIFIGGINCHQGKPLPMEFEAYINASGEHGIVVFSLGSMVSEIPEKKAMAIADALGKIPQTVLWRYTGTRPSNLANNTILVKWLPQNDLLGHPMTRAFITHAGSHGVYESICNGVPMVMMPLFGDQMDNAKRMETKGAGVTLNVLEMTSEDLENALKAVINDKSYKENIMRLSSLHKDRPVEPLDLAVFWVEFVMRHKGAPHLRPAAHDLTWYQYHSLDVIGFLLAVVLTVAFITFKCCAYGYRKCLGKKGRVKKAHKSKTH
Regarding B1, the figures for the Km in [5] and in [6] were 54.6 µM and 63.3 µM, respectively. Moreover, the Vmax in [5] was found to be 0.000201 µmol/min; in data set [6], 0.000206 µmol/min.

B2: UDP-glucuronosyltransferase 1A10 (Homo sapiens) (protein)
chain: MARAGWTSPVPLCVCLLLTCGFAEAGKLLVVPMDGSHWFTMQSVVEKLILRGHEVVVVMPEVSWQLERSLNCTVKTYSTSYTLEDQNREFMVFAHAQWKAQAQSIFSLLMSSSSGFLDLFFSHCRSLFNDRKLVEYLKESSFDAVFLDPFDTCGLIVAKYFSLPSVVFTRGIFCHHLEEGAQCPAPLSYVPNDLLGFSDAMTFKERVWNHIVHLEDHLFCQYLFRNALEIASEILQTPVTAYDLYSHTSIWLLRTDFVLDYPKPVMPNMIFIGGINCHQGKPLPMEFEAYINASGEHGIVVFSLGSMVSEIPEKKAMAIADALGKIPQTVLWRYTGTRPSNLANNTILVKWLPQNDLLGHPMTRAFITHAGSHGVYESICNGVPMVMMPLFGDQMDNAKRMETKGAGVTLNVLEMTSEDLENALKAVINDKSYKENIMRLSSLHKDRPVEPLDLAVFWVEFVMRHKGAPHLRPAAHDLTWYQYHSLDVIGFLLAVVLTVAFITFKCCAYGYRKCLGKKGRVKKAHKSKTH
Turning to B2, in data set [7], the Km turned out to be 94.1 µM and the Vmax came to 0.00256 µmol/min. In data set [8], the Km was 70.6 µM and the Vmax turned out to be 0.000624 µmol/min.

B3: UDP-glucuronosyltransferase 1A1 (Homo sapiens) (protein)
chain: MAVESQGGRPLVLGLLLCVLGPVVSHAGKILLIPVDGSHWLSMLGAIQQLQQRGHEIVVLAPDASLYIRDGAFYTLKTYPVPFQREDVKESFVSLGHNVFENDSFLQRVIKTYKKIKKDSAMLLSGCSHLLHNKELMASLAESSFDVMLTDPFLPCSPIVAQYLSLPTVFFLHALPCSLEFEATQCPNPFSYVPRPLSSHSDHMTFLQRVKNMLIAFSQNFLCDVVYSPYATLASEFLQREVTVQDLLSSASVWLFRSDFVKDYPRPIMPNMVFVGGINCLHQNPLSQEFEAYINASGEHGIVVFSLGSMVSEIPEKKAMAIADALGKIPQTVLWRYTGTRPSNLANNTILVKWLPQNDLLGHPMTRAFITHAGSHGVYESICNGVPMVMMPLFGDQMDNAKRMETKGAGVTLNVLEMTSEDLENALKAVINDKSYKENIMRLSSLHKDRPVEPLDLAVFWVEFVMRHKGAPHLRPAAHDLTWYQYHSLDVIGFLLAVVLTVAFITFKCCAYGYRKCLGKKGRVKKAHKSKTH
For B3, the Km in [9] was determined as 149 µM; in [10], 28.9 µM. The Vmax was 0.000262 µmol/min in data set [9] and 0.000115 µmol/min in data set [10].

B4: UDP-glucuronosyltransferase 1A7 (Homo sapiens) (protein)
chain: MARAGWTGLLPLYVCLLLTCGFAKAGKLLVVPMDGSHWFTMQSVVEKLILRGHEVVVVMPEVSWQLGRSLNCTVKTYSTSYTLEDQDREFMVFADARWTAPLRSAFSLLTSSSNGIFDLFFSNCRSLFNDRKLVEYLKESCFDAVFLDPFDACGLIVAKYFSLPSVVFARGIFCHYLEEGAQCPAPLSYVPRLLLGFSDAMTFKERVWNHIMHLEEHLFCPYFFKNVLEIASEILQTPVTAYDLYSHTSIWLLRTDFVLEYPKPVMPNMIFIGGINCHQGKPVPMEFEAYINASGEHGIVVFSLGSMVSEIPEKKAMAIADALGKIPQTVLWRYTGTRPSNLANNTILVKWLPQNDLLGHPMTRAFITHAGSHGVYESICNGVPMVMMPLFGDQMDNAKRMETKGAGVTLNVLEMTSEDLENALKAVINDKSYKENIMRLSSLHKDRPVEPLDLAVFWVEFVMRHKGAPHLRPAAHDLTWYQYHSLDVIGFLLAVVLTVAFITFKCCAYGYRKCLGKKGRVKKAHKSKTH
Regarding B4, in [11], the Km is 29.3 µM and the Vmax was 0.000306 µmol/min.
